PMC10908290 (Drug Design, Development and Therapy, 2024)
In brackets after ≈: the same amount, converted by molar mass.

Experiments:
MCF-7 = test: Cytotoxic activity, MCF-7; format: cell-based; settings: for CC50: MCF7, read-out: LC50; for SI (Selectivity Index): IC50 value normal cell / IC50 value cancer cell (Vero / MCF-7)
[1] = Cytotoxic activity, normal Vero cell line; format: cell-based; settings: African green monkey, Vero cells (normal cell line)
mushroom tyrosinase = test: Mushroom tyrosinase inhibitory activity, spectrophotometric, L-DOPA substrate; format: biochemical
[2] = DPPH free radical scavenging; settings: Table 6, unit not given
Outline: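 Test compound solutions (25 or 100 µg/mL in methanol) added to 0.004% (w/v) methanolic DPPH. After 30 min incubation, absorbance read at 517 nm. Percent inhibition calculated against DPPH solution lacking test material. Run in triplicate.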

S. aureus = test: Minimum inhibitory concentration, S. aureus; format: cell-based; settings: Staphylococcus aureus, read-out: Minimal Inhibitory Concentration (MIC)
E. coli = test: Minimum inhibitory concentration, E. coli; format: cell-based; settings: Escherichia coli, read-out: Minimal Inhibitory Concentration (MIC)
E. coli (MTCC 739) = test: Antibacterial disc diffusion, E. coli; format: cell-based; settings: Escherichia coli, MTCC739, 24 h, read-out: Diameter of Growth Inhibition Zone
Outline: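 Test compound dissolved in DMSO at 100 μg/mL and loaded onto 8 mm sterile filter-paper discs. E. coli MTCC 739 prepared from pure colonies in sterile saline, adjusted to 0.5 McFarland, and swabbed onto Mueller-Hinton agar. Plates incubated 24 h at 37°C, then zone of inhibition measured. Ampicillin as reference. Mean ± SD of three independent experiments.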

SMILES	CC50 (MCF-7; Homo sapiens)	SI (Selectivity Index) (MCF-7)	CC50 [1]	percentage of tyrosinase inhibition (mushroom tyrosinase; 25 µg/mL)	percentage of tyrosinase inhibition (mushroom tyrosinase; 50 µg/mL)	percentage of tyrosinase inhibition (mushroom tyrosinase; 100 µg/mL)	Tyrosinase inhibition IC50 (mushroom tyrosinase; mean ± SE of three experiments)	Antioxidant activity (100 µg/mL) [2]	MIC (S. aureus)	MIC (E. coli)	IC (TGI) (MCF-7; Homo sapiens, MCF7, read-out: TGI)	Cytotoxic activity (MCF-7; Table 6, unit not given, equals MCF-7 LC50)	zone of inhibition at 100 µg/mL (E. coli (MTCC 739))
COc1cccc2c1C(=O)c1c(O)c3c(c(O)c1C2=O)C[C@@](O)(C(=O)CO)C[C@@H]3O[C@H]1C[C@H](N)[C@H](O)[C@H](C)O1 [Doxorubicin, reference compound]	0.74 ± 0.01 mg/L (≈ 1.36 µM)	26.82	19.85 ± 0.02 mg/L (≈ 36.5 µM)										
Cc1ccccc1NC(=O)C1C(=O)C(c2ccccc2)c2ccc3c(c21)C(=O)c1ccccc1C3=O (stereo not shown) [Compound 1, 2,6,11-Trioxo-3-Phenyl-N-(o-Tolyl)-2,3,6,11-Tetrahydro-1H-Cyclopenta[a]anthracene-1-Carboxamide]	87 ± 0.16 mg/L (≈ 185 µM)	1.06	93.01 ± 0.05 mg/L (≈ 197 µM)	13.72 ± 0.02%	49.30 ± 1.06%	51.23 ± 0.23%	77.62 ± 1.20 mg/L	58.11	64 mg/L (≈ 136 µM)	> 100 mg/L	60.1 ± 0.09 µM	87.0± 0.16	
O=c1cc(CO)occ1O [Kojic acid, reference compound]				56.23 ± 1.12%	67.21 ± 1.12%	84.65 ± 1.62%							
CC1(C)S[C@@H]2[C@H](NC(=O)[C@H](N)c3ccccc3)C(=O)N2[C@H]1C(=O)O [Ampicillin]													17 mm
